The text below walks through data of ChEMBL document CHEMBL1138264, “Aromatic lipoxin A4 and lipoxin B4 analogues display potent biological activities” (J Med Chem, 2007).

The source made the active and inactive calls. No cut-off for these calls is given here.

Experiment [1] has as its system THP-1. The experiment in a line: Increase in human THP1 cells mediated phagocytosis of apoptotic polymorphonuclear leukocytes at 0.1 pM to 1 nM after 15 mins. In kind it is functional, cell-based. The procedure, abridged:
(§1)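 THP-1 cells differentiated with 100 nM PMA for 48 h (5 × 10^5 cells/well), pretreated 15 min at 37 °C, then co-incubated 2 h at 37 °C with 1 × 10^6 human PMNs made apoptotic by 20 h culture. Vehicle was 0.1% DMSO or ethanol. After cold PBS washes, myeloperoxidase staining; % THP-1 cells containing ≥1 PMN (≥400 cells, duplicate wells); n = 3.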

In experiment [2] the test system is THP-1. The experiment in a line: Increase in human THP1 cells mediated phagocytosis of apoptotic polymorphonuclear leukocytes at 1 nM in presence of pan-FPR/ALXR antagonist Boc2. In kind it is functional, cell-based. The method in brief:
(§2)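 PMA-differentiated THP-1 cells given Boc2 (100 µM), with or without stimulus, for 15 min at 37 °C. Then co-incubated 2 h with apoptotic human PMNs. Phagocytosis scored by myeloperoxidase staining as % THP-1 cells containing PMNs; mean ± SEM, n = 3, compared with no Boc2.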

The subject of experiment [3] is THP-1. The experiment in a line: Increase in human THP1 cells mediated phagocytosis of apoptotic polymorphonuclear leukocytes at 0.01 pM to 1 nM after 15 mins. In kind it is functional, cell-based. The procedure, abridged: as §1
Experiment [4] deals with THP-1. The experiment in a line: Increase in human THP1 cells mediated phagocytosis of apoptotic polymorphonuclear leukocytes at 10 pM after 15 mins. In kind it is functional, cell-based. The method in brief:
as §1

For experiment [5], the system named is THP-1. The experiment in a line: Induction of F-actin rearrangement in human THP1 cells at 1 nM after 15 mins. In kind it is functional, cell-based. The method in brief: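 PMA-differentiated THP-1 cells (1 × 10^6/well) on glass coverslips, exposed to stimulus at 1 nM for 15 min. Fixed in 3.8% paraformaldehyde, permeabilized with 0.1% Triton X-100, stained with 0.33 µmol/L Oregon Green-phalloidin for 30 min. F-actin localization imaged by fluorescence microscopy (×100 oil objective); three independent experiments.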

Experiment [6] relates to THP-1. Description: Increase in human THP1 cells mediated phagocytosis of apoptotic polymorphonuclear leukocytes at 1 nM after 15 mins. In kind it is functional, cell-based. The method in brief: as §1
The subject of experiment [7] is THP-1. The experiment in a line: Increase in human THP1 cells adherence to laminin after 30 mins. In kind it is functional, cell-based. The procedure, abridged: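 THP-1 cells loaded with 1 µM BCECF-AM for 20 min at 37 °C, then resuspended at 3.3 × 10^6/mL in PBS2+ with 0.1% BSA. Cells settled 10 min on laminin-coated wells, then given agonist or vehicle for 30 min at 37 °C. Washed, lysed in NaOH/SDS, fluorescence read. Percent adherence above vehicle; three experiments, each in triplicate.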

In experiment [8] the test system is THP-1. Description: Increase in human THP1 cells mediated phagocytosis of apoptotic polymorphonuclear leukocytes at 1 pM in presence of pan-FPR/ALXR antagonist Boc2. In kind it is functional, cell-based. The procedure, abridged:
as §2

The next experiment relates to Mus musculus. The experiment in a line: Decrease in zymosan-induced neutrophil accumulation in mouse model of peritonitis at 50 ug/kg, iv. In kind it is functional, organism-based. The method in brief: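 Zymosan A peritonitis in mice: analogue at 0.5-50 µg/kg given intravenously (vehicle n = 15; n = 6 per dose group), followed 5 min later by i.p. zymosan A, 1 mg in 0.5 mL sterile PBS. Peritoneal lavage at 4 h with PBS/3 mM EDTA/heparin. Cells Fc-blocked, stained with PE anti-Gr-1 and counted as neutrophils (Gr-1+). Mean ± SEM versus vehicle.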

Experiment [9] deals with THP-1. Description: Increase in human THP1 cells mediated phagocytosis of apoptotic polymorphonuclear leukocytes at 0.01 pM after 15 mins. In kind it is functional, cell-based. The method in brief:
as §1

As for `CCCCC[C@H](O)/C=C/C=C\C=C\C=C\[C@@H](O)[C@@H](O)CCCC(=O)O`, the result in the experiment with THP-1 [1] was Active. Moreover, the outcome in the experiment with THP-1 [2] was inactive.
As to `CCCCC[C@H](O)c1ccccc1/C=C/[C@@H](O)[C@@H](O)CCCC(=O)O`, in the experiment on THP-1 [3], the result was inactive.
For `CCCCC[C@H](O)[C@H](O)/C=C/c1ccccc1[C@@H](O)CCCC(=O)OC(C)(C)C`, the result with THP-1 [4] and in the experiment with THP-1 [5] was Active.
Regarding `CCCCC[C@@H](O)c1ccccc1/C=C/[C@@H](O)[C@@H](O)CCCC(=O)O`, the result in the experiment on THP-1 [3] was inactive.
Regarding `CCCCC[C@H](O)c1ccccc1/C=C/[C@@H](O)[C@@H](O)CCCC(=O)OC`, the outcome with THP-1 [6], in the experiment with THP-1 [5] and in the experiment with THP-1 [7] was Active. Besides, the outcome in the experiment on THP-1 [2] was inactive.
Turning to `CCCCC[C@@H](O)c1ccccc1/C=C/[C@@H](O)[C@@H](O)CCCC(=O)OC`, the outcome in the experiment on THP-1 [8] and with THP-1 [9] was inactive. Also, the outcome in the experiment on THP-1 [1], in the experiment with THP-1 [5], in the experiment on Mus musculus and with THP-1 [7] was Active.
